Compound activity from PubChem BioAssay.
ADAM10 inh: human ADAM10 inhibitors, primary screen, biochemical, QFRET, HTS; inhibition, % at 7 µM; 370,000 compounds, 0.62% hits; Disintegrin and metalloproteinase domain-containing protein 10 (Homo sapiens), O14672; recombinant ADAM10, EDANS/DABCYL FRET peptide cleavage, 3 h;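 active = inhibition above a per-campaign cutoff equal to the mean of compounds falling between control-based bounds plus 3 SD, cut at about 20% in these data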;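 note: 0% = DMSO wells while the 100% control is not disclosed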
PLC-beta3 inh: human PLC-beta3 inhibitors, primary screen, biochemical, fluorescence; 1-phosphatidylinositol 4,5-bisphosphate phosphodiesterase beta-3 (Homo sapiens), Q01970; Purified PLC-beta3, fluorogenic substrate; inhibition, % at 12.2 µM; 370,000 compounds, 0.18% hits; AID 720704, 2013; in the data active = inhibition above about 11%;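 note: 0% = median of compound wells on plate and 100% = full blocker control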
ADAM17 inh: ADAM17 inhibitors, primary screen, biochemical, QFRET; Disintegrin and metalloproteinase domain-containing protein 17 (Homo sapiens), P78536; recombinant ADAM17, EDANS/DABCYL FRET peptide cleavage; inhibition, % at 6.95 µM; 370,000 compounds, 0.83% hits; AID 720648, 2013;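 active = inhibition above the mean of compounds lying between control limits plus 3 SD, set per campaign, cut at about 8.5% in these data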;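 note: 0% = DMSO-only wells as the low control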
PLC-gamma1 inh: PLC-gamma1 enzyme inhibitors, primary screen, biochemical, fluorescence, purified enzyme. 1-phosphatidylinositol 4,5-bisphosphate phosphodiesterase gamma-1 (Homo sapiens), P19174. 370,000 compounds, 0.84% hits. fluorogenic substrate. inhibition, % at 12.2 µM; in the data active = inhibition above about 9.5%
Target sequence (P19174 whole entry, looked up): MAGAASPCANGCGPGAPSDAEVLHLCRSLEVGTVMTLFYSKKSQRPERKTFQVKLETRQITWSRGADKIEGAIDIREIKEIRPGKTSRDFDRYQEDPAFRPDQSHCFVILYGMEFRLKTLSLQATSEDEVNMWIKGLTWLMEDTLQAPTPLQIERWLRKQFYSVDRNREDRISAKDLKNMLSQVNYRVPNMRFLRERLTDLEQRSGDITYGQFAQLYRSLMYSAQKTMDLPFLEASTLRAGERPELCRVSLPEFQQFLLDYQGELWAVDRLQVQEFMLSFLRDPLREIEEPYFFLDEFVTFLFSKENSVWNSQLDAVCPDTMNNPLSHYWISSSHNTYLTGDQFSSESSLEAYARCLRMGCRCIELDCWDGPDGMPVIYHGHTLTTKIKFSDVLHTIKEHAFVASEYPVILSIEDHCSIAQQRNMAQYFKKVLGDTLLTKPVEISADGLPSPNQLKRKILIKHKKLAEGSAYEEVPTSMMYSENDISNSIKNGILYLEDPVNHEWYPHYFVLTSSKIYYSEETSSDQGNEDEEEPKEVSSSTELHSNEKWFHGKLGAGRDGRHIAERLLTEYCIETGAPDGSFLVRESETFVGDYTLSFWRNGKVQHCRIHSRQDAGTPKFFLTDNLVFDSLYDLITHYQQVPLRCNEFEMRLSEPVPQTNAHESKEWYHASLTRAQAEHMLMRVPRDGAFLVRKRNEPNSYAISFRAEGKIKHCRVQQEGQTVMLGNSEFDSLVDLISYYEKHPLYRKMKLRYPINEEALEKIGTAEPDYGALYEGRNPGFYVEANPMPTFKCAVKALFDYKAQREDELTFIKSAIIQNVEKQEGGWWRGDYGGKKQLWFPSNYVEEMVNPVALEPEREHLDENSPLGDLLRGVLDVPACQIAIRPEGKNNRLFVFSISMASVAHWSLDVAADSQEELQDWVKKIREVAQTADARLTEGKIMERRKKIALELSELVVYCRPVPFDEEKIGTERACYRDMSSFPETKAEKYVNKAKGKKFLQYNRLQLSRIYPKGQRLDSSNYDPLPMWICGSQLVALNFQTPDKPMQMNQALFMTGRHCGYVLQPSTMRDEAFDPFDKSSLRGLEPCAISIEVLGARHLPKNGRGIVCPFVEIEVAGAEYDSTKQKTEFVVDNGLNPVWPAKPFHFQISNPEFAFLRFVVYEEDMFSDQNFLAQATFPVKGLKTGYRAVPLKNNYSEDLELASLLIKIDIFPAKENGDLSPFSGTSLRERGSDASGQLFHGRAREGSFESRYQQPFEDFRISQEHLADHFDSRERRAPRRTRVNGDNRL
TbMetRS inhib: T. brucei MetRS inhibitors, primary screen, biochemical, luminescence. methionyl-tRNA synthetase (Trypanosoma brucei brucei). 360,000 compounds, 0.4% hits. inhibition, % at 11.9 µM. purified T. brucei MetRS, ATP depletion, Kinase-Glo luminescence. AID 624268, 2012;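 active = inhibition above a per-plate cutoff of the control wells' mean inhibition plus 3 SD, cut at about 5.5% in these data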;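 note: 0% = DMSO wells median and 100% = median of wells with control inhibitor compound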
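Material – parasite MetRS enzyme · Medium – HEPES-MgCl2-KCl buffer plus DTT, spermine, BSA, pyrophosphatase · Reagent – ATP, methionine and E. coli bulk tRNA substrates · Times – 15 min enzyme-compound preincubation, 2 h reaction, 10 min detection, 25 °C · Measured by – luminescence of leftover ATP · Evaluation – percent inhibition relative to median high and low control wells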
Tb MetRS conf: T. brucei MetRS inhibitors, confirmation, biochemical, luminescence; shares compounds with TbMetRS inhib; T. brucei MetRS enzyme, luminescence (ATP depletion); inhibition, % at 11.9 µM; 1,400 compounds, 93% hits; AID 624412, 2012; in the data active = inhibition above about 7%
Jurkat cytotox: Jurkat T cell cytotoxicity, cytotoxicity control for T. brucei MetRS inhibitor project, luminescence, high throughput | shares compounds with TbMetRS inhib | Jurkat cells viability, ATP luminescence | inhibition, % at 8.3 µM | 1,400 compounds, 12% hits | AID 624413, 2012; in the data active = inhibition above about 15%;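 note: 0% = vehicle and 100% = reference inhibitor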
TbMetRS FP orth: T. brucei MetRS inhibitors, orthogonal assay for T. brucei MetRS inhibitor project, biochemical, fluorescence polarization; 1,400 compounds, 44% hits; AID 651607, 2012; inhibition, % at 11.9 µM; purified T. brucei MetRS; shares compounds with TbMetRS inhib; in the data active = inhibition above about 17%;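 note: 0% = vehicle wells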
* = called active by the depositor; i = inactive; · = no result shown. An excerpt weighted towards active compounds, which were near 2.3% of everything screened.

SMILES | ADAM10 inh | PLC-beta3 inh | ADAM17 inh | PLC-gamma1 inh | TbMetRS inhib | Tb MetRS conf | Jurkat cytotox | TbMetRS FP orth
CC(=O)c1cccc(-c2ccnc3c2CC(C(=O)NCC2CCOCC2)O3)c1 (configuration not stated) | -14.4 | -1.1 | -1.1 | 1.2 | -0.2 | · | · | ·
Cc1cc(NS(=O)(=O)c2ccc(NC(=O)CSc3nc4ncc(Br)cc4[nH]3)cc2)nc(C)n1 | -7.5 | -6.5 | -5.3 | 0.0 | 6.1* | 14.3* | -4.3 | 8.4
COc1ccc2c(CC(=O)OCC(=O)Nc3ccc4c(c3)OCO4)coc2c1 | 3.0 | -3.4 | -0.9 | 0.6 | 10.0* | 15.0* | -7.0 | 7.6
Cc1cc(=O)c2cc(Br)ccc2[nH]1 | -0.8 | 1.4 | -5.1 | 2.3 | 6.0* | 7.5* | 6.8 | 8.2
Cc1ccc2nc(CCc3nc4ccc(C)cc4[nH]3)[nH]c2c1 | 14.4 | -2.1 | 5.8 | 8.0 | 6.4* | 11.1* | 3.1 | 4.6
CC1(C(=O)NCc2ccc(Cl)cc2)CCN1C(=O)Cc1ccc(Cl)cc1Cl (configuration not stated) | -4.0 | -0.3 | 0.0 | 3.0 | 1.1 | · | · | ·
C[C@@H](NC(=O)c1nc[nH]c1C(=O)NCCCCCNC(=O)OC(C)(C)C)c1ccccc1 | 1.6 | 0.5 | -0.7 | 0.5 | 0.1 | · | · | ·
CN(c1ccccc1)S(=O)(=O)c1cccc(NC(=O)CSc2nncn2C)c1 | -7.9 | 0.3 | -1.9 | 0.5 | 0.0 | · | · | ·
COc1cccc(CN2CCN(S(=O)(=O)c3ccc(Br)cc3)CC2)c1 | -0.4 | -0.8 | -0.8 | 4.3 | -0.3 | · | · | ·
CC1CCCC(NC(=O)Cn2cc(Br)ccc2=O)C1C (configuration not stated) | -13.9 | -8.7 | -7.1 | 0.8 | -0.3 | · | · | ·
CCOc1ccc2[nH]c(=O)c(CN(CCCN3CCOCC3)C(=O)Nc3ccc(F)cc3)cc2c1 | 0.9 | -3.9 | -3.1 | 3.9 | 0.2 | · | · | ·
CCOC(=O)C1(C#N)Cc2ccccc2C1 | -8.9 | 0.0 | -2.2 | -2.0 | -0.1 | · | · | ·
COc1ccc2c(CC(=O)OCC(=O)Nc3ccc(C)cc3)coc2c1 | -10.3 | -13.4 | -1.6 | -11.0 | 9.8* | 25.3* | 4.0 | 8.5
O=C(C/C=N\OCc1ccc([N+](=O)[O-])cc1)Nc1ccccc1 | 8.8 | 1.8 | 3.2 | 3.5 | 12.7* | 31.3* | 0.1 | 12.1
COc1ccc(/C(C#N)=C/c2cccnc2)cc1 | -306.3 | -339.3 | -132.7 | -238.9 | 6.1* | 15.0* | -1.0 | 7.9
O=C(OCC#CCSc1nnc(-c2cc3ccccc3cc2O)o1)c1ccc(F)cc1 | -9.7 | -2.8 | -6.5 | 2.1 | · | · | · | ·
O=S(=O)(Nc1cc2nc3ccccc3nc2n1Cc1ccccc1)c1ccc(Cl)cc1 | -88.3 | -36.5 | -24.4 | -28.6 | 32.3* | 96.3* | 1.9 | 76.0*
CCCCCCCCC(=O)c1c(OC)oc(C=O)cc1=O | -7.7 | -22.1 | -2.5 | -10.6 | 0.0 | · | · | ·
O=C(CNC(=O)c1ccc2c(c1)OCO2)N/N=C(Br)/C=C/c1ccccc1 | -5.7 | -5.9 | -2.6 | -0.9 | 34.6* | 52.4* | 29.1* | 42.1*
CN(C)c1ccc(NC(=O)Cn2cc3c(n2)CCCC3)cc1 | -7.5 | -2.1 | -0.2 | 3.3 | 15.9* | 15.8* | 20.6* | 4.1
Nc1nc(N)c(N=O)c(Nc2cccc(Cl)c2)n1 | 0.8 | -0.1 | -1.9 | 3.6 | 0.0 | · | · | ·
O=C(NCc1nc2ccccc2[nH]1)C1=C[C@H](C2CCCCC2)C[C@H](OCCCCO)O1 | 12.1 | -3.4 | 8.3 | -1.1 | 58.8* | 74.8* | 6.7 | 52.8*
NS(=O)(=O)c1ccc(CCNC(=O)Nc2ccc(Cl)c(Cl)c2)cc1 | 10.5 | 2.2 | 5.8 | 2.4 | 15.2* | 23.1* | 18.0* | 19.3*
O=C(O)c1ccc(-n2cncn2)c([N+](=O)[O-])c1 | -0.6 | -4.7 | -3.1 | 1.2 | 0.8 | · | · | ·
Clc1ccc(OCc2nc(-c3ccccn3)no2)c(Br)c1 | -6.9 | -5.0 | -0.1 | 1.0 | 5.8* | 6.5* | 7.9 | 8.4
SMILES | ADAM10 inh | PLC-beta3 inh | ADAM17 inh | PLC-gamma1 inh | TbMetRS inhib | Tb MetRS conf | Jurkat cytotox | TbMetRS FP orth
CCNC(=O)Nc1ccc2c(c1)C(=O)N(C)[C@H]1CC[C@@H](CC(=O)OC)O[C@H]1CO2 | 0.7 | 2.0 | -1.5 | -0.1 | · | · | · | ·
Cc1ccc2nc(N/C(=N/S(=O)(=O)c3cccs3)c3ccccc3Cl)sc2c1 | 15.8 | -32.5 | 1.7 | -17.5 | 6.8* | 13.4* | 4.1 | 7.8
Cc1cc(Br)ccc1NC(=O)CNC(=O)c1ccc(-n2cncn2)c([N+](=O)[O-])c1 | -7.5 | -3.9 | -4.0 | -2.9 | 26.8* | 63.1* | 0.8 | 29.4*
COc1ccc(OC)c(NC(=O)[C@H]2CC=CC[C@H]2C(=O)O)c1 | 11.4 | 0.7 | 0.9 | 3.4 | 0.0 | · | · | ·
CC(C)[C@H](N)C(=O)N1CCC(C(=O)N[C@@H](Cc2ccccc2)C(=O)NCc2ccc(F)cc2)CC1 | 0.5 | 0.4 | 5.1 | 6.7 | -0.4 | · | · | ·
Oc1ccccc1N1CCN(c2ccc3ccccc3n2)CC1 | -6.3 | -17.9 | -2.0 | -7.7 | -0.1 | · | · | ·
Cc1cc(C)cc(OCC(O)CN2CCC(CN3C(=O)c4cccc5cccc(c45)C3=O)CC2)c1 (configuration not stated) | -123.9 | -53.1 | -64.1 | -38.5 | -0.4 | · | · | ·
Cc1ccc(SCCC(=O)N/N=C/c2cccnc2)cc1 | 4.9 | -2.0 | 3.1 | -0.7 | 11.1* | 31.9* | 11.1 | 20.7*
Cc1ccccc1Oc1cc(NC(=O)CCCn2nc(C)c([N+](=O)[O-])c2C)cc([N+](=O)[O-])c1 | 19.0 | -3.6 | 8.3 | -1.3 | -0.7 | · | · | ·
O=C(Nc1ccc(F)cc1)C1CC(=O)n2c(nc3ccccc32)N1 (configuration not stated) | 4.5 | -2.2 | 0.5 | -2.3 | 17.7* | 34.1* | 0.8 | 11.7
O=C(Nc1nc2c(Cl)cccc2s1)c1ccc(Br)o1 | -22.4 | -56.2 | -11.3 | -36.8 | 6.8* | 4.4 | -4.9 | 3.8
COc1cccc(N2CCN(c3ncnc4c3[nH]c3ccc(F)cc34)CC2C)c1 (configuration not stated) | -7.0 | -32.1 | -3.6 | -24.4 | 8.5* | 11.9* | 95.4* | 13.6
COc1ccc(S(=O)(=O)N2CCCCC2)cc1NS(=O)(=O)c1ccccc1 | -18.6 | -1.3 | -2.0 | 3.6 | -0.2 | · | · | ·
O=C(O)c1cccc(NC(=O)C23CC4CC(C2)CC(n2cnc(Cl)n2)(C4)C3)c1 | 10.4 | 1.3 | -4.8 | 2.2 | -0.4 | · | · | ·
CC(C)N1CCN(C(=O)c2ccc(OC3CCN(CCc4ccccc4)CC3)cc2)CC1 | 4.7 | -2.2 | 0.3 | 2.2 | -0.5 | · | · | ·
CC1(CCC(=O)N2CCCC(Nc3ccc(F)cc3)C2)CC1 (configuration not stated) | 1.5 | -3.5 | -0.5 | 1.0 | -0.6 | · | · | ·
